We go through eight compounds from ChEMBL document CHEMBL1139042, “1,3-Disubstituted-imidazo[1,5-a]pyrazines as insulin-like growth-factor-I receptor (IGF-IR) inhibitors” (Bioorg Med Chem Lett, 2007).

A word on the bioavailability: it is dose-corrected exposure relative to a reference, in per cent. For orientation: Cmax means the peak of the concentration-time curve. Usually AUC(0-inf) stands for the area under the concentration-time curve extrapolated to infinity. As a reminder, the half-life is the time in which the quantity being followed falls by half. For orientation: pIC50 means −log10 of the IC50, conventionally taken in molar units. As a reminder, the inhibition is the percentage by which the read-out fell short of the control. Higher therefore signals a response far below the control.

The structures appear in SMILES notation. pIC50: −log10 of the molar value.

Series [1] in a line: Oral bioavailability in CD1 mouse at 50 mg/kg, po. The note with it: in vivo. The class given is ADME, organism-based. In short, it runs like this:
(§1)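 Female CD-1 mice, 6–10 weeks old, received a single 1 mg/kg IV tail-vein dose or a single 50 mg/kg oral gavage dose. The oral vehicle varied by compound: 30:70 PEG-400:WFI with Labrafil, 50:50 PEG-400:WFI, or 50:50 PEG-400:5% citric acid. Three animals were sacrificed per timepoint and blood was taken into EDTA by cardiac puncture. Plasma (1500g, 10 min) was methanol-precipitated and analysed by HPLC-MS/MS against spiked mouse-plasma calibrants. Parameters came from non-compartmental analysis of median (n=3) concentrations.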

Series [2] is described as follows: Cmax in CD1 mouse at 50 mg/kg, po. It is filed as ADME, organism-based. The arrangement: dose 50 mg/kg, route oral. The note with it: in vivo. The gist of the method: as §1
Series [3] is described as follows: AUC (0 to infinity) in CD1 mouse at 50 mg/kg, po. It is filed as ADME, organism-based. The arrangement: time infinity, dose 50 mg/kg, route oral. The note with it: plasma. In short, it runs like this:
as §1

Series [4] is described as follows: Half life in CD1 mouse at 1 mg/kg, iv. The class given is ADME, organism-based. The arrangement: dose 1 mg/kg, route intravenous. The settings on record: in vivo. The gist of the method: as §1
Series [5] deals with T1, Insulin-like growth factor 1 receptor (Homo sapiens, UniProt P08069). The series is described as follows: Inhibition of IGF1-stimulated phosphorylation of human recombinant IGF1R expressed in NIH3T3 cells. The class given is cell-based.
T1 sequence (P08069 31-736 limits assumed): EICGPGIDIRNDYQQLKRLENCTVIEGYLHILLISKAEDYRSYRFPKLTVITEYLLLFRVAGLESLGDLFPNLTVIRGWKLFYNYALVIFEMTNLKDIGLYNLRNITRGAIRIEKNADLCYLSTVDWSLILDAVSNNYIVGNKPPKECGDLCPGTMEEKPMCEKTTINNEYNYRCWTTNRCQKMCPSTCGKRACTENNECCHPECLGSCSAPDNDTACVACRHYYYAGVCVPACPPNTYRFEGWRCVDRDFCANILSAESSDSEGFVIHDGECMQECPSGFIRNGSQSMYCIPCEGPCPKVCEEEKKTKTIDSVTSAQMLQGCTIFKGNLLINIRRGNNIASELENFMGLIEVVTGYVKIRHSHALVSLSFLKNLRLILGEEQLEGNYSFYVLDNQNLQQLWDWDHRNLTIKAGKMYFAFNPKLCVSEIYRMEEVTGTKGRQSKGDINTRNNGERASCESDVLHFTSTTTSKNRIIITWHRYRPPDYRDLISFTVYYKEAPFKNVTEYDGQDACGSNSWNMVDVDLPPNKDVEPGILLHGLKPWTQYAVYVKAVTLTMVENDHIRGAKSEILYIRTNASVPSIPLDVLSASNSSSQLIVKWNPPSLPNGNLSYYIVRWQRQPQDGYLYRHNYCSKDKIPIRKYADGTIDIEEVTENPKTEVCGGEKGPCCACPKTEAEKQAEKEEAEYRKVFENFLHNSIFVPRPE
T1 sequence (P08069 741-1367 limits assumed): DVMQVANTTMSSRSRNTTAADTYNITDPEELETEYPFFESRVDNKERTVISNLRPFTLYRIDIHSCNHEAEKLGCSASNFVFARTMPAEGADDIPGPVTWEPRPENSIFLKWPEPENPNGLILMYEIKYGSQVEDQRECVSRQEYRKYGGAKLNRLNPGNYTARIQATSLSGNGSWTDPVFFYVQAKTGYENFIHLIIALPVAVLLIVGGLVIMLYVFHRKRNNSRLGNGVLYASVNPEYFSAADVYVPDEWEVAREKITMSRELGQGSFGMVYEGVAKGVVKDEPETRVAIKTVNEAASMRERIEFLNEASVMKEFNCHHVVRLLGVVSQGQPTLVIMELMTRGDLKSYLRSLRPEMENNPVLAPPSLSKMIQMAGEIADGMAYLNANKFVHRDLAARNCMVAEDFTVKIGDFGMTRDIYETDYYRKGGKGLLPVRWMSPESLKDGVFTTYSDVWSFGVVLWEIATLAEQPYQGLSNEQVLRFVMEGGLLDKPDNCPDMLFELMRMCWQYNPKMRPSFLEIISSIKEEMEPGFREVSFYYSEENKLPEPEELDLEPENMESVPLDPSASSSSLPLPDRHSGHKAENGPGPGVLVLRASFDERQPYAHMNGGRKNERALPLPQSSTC
Series [6] has as its target T1, Insulin-like growth factor 1 receptor. Nature of the series: Inhibition of human recombinant GST-IGF1R activity.
Series [7] concerns the target Ribosomal protein S6 kinase beta-1 (Homo sapiens) (UniProt P23443). Nature of the series: Inhibition of p70S6K at 10 uM. In short, it runs like this:
(§2)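 Radiometric kinase profiling was run as an outsourced panel on recombinant purified enzymes.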

Series [8] deals with Mitogen-activated protein kinase 1 (ERK2) (Homo sapiens) (UniProt P28482). The series is described as follows: Inhibition of MAPK2 at 10 uM.
Chain of Mitogen-activated protein kinase 1 (ERK2) (Homo sapiens) (P28482 whole entry, looked up): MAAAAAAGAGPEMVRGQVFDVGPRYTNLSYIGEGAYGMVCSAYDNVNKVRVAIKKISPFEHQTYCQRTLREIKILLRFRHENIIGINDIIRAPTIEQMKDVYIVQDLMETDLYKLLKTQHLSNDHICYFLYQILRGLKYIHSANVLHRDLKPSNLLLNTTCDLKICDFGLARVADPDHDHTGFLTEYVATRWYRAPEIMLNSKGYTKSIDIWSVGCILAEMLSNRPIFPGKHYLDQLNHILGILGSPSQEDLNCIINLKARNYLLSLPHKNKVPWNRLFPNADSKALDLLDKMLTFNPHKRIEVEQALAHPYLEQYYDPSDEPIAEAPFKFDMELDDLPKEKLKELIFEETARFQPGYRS
For series [9], the target named is Protein kinase C alpha type (Homo sapiens) (UniProt P17252). The series is described as follows: Inhibition of PKCalpha at 10 uM. In short, it runs like this: as §2
Series [10] deals with T2, Inhibitor of nuclear factor kappa-B kinase subunit beta (Homo sapiens) (UniProt O14920).
T2 sequence (whole entry): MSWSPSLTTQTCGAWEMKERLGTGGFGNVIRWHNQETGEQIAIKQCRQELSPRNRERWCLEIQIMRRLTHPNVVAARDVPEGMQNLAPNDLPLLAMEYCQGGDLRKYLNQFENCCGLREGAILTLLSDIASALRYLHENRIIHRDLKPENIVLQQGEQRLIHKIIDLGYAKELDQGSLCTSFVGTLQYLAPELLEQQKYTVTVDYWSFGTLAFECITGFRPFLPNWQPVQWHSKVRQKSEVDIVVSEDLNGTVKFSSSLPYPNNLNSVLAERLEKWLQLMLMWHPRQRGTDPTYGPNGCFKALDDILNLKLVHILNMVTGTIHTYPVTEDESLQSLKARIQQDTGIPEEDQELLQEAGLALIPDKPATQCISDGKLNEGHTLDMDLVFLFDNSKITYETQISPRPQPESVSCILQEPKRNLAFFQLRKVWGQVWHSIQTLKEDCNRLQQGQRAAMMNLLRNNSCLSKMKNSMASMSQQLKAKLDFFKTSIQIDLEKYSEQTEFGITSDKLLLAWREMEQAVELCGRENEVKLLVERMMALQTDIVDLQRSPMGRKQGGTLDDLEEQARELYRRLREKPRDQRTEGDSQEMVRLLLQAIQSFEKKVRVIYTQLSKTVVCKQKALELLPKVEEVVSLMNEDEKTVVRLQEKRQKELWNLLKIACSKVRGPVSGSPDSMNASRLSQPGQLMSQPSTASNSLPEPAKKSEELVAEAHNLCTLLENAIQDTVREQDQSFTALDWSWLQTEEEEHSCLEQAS
Nature of the series: Inhibition of IKK-beta at 10 uM. In short, it runs like this: as §2

The species named for series [11] is Homo sapiens. Nature of the series: Inhibition of PKBalpha at 10 uM. The gist of the method: as §2
Series [12] is filed under the species Homo sapiens. The series is described as follows: Inhibition of PKA at 10 uM. In short, it runs like this: as §2
For series [13], the species on record is Homo sapiens. Nature of the series: Inhibition of Cdk2/Cyclin A at 10 uM. The gist of the method:
as §2

The species entered for series [14] is Homo sapiens. Nature of the series: Inhibition of Cdk2/Cyclin E at 10 uM. The gist of the method:
as §2

The target in series [15] is Tyrosine-protein kinase ABL1 (Homo sapiens) (UniProt P00519). Nature of the series: Inhibition of Abl at 10 uM. The gist of the method: as §2
Chain of Tyrosine-protein kinase ABL1 (Homo sapiens) (P00519 whole entry): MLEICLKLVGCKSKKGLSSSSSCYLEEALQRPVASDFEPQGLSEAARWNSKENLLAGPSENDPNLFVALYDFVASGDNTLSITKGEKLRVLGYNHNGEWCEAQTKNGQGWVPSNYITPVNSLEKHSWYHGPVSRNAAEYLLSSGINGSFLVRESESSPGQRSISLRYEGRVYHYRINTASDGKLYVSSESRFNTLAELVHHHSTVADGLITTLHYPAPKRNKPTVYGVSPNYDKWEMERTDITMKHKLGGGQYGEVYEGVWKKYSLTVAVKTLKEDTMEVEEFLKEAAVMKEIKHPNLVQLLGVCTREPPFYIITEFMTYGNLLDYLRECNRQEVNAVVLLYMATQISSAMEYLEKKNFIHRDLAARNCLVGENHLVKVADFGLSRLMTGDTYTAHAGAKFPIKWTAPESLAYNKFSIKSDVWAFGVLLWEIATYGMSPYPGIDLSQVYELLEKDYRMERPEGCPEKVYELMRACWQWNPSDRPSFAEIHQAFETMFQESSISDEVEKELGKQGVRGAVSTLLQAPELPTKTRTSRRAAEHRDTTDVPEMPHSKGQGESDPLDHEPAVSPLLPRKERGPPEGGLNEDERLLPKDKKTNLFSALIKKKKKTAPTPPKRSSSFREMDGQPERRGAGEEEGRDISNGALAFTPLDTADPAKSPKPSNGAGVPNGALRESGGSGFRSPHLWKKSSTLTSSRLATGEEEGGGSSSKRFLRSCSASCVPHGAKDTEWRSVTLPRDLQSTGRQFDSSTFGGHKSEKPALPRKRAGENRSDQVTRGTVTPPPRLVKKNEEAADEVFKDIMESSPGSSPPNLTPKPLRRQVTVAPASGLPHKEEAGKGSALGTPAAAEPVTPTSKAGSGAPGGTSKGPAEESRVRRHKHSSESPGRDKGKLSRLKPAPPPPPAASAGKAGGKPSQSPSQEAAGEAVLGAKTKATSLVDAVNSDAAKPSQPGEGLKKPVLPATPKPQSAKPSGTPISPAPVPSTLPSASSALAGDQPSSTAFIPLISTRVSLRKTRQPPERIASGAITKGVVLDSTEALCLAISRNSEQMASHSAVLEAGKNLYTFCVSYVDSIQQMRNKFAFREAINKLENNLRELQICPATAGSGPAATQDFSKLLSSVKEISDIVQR
Series [16] addresses Platelet-derived growth factor receptor beta (Homo sapiens) (UniProt P09619). The series is described as follows: Inhibition of PDGFRbeta at 10 uM. The gist of the method:
as §2

The target of series [17] is Serine/threonine-protein kinase Chk2 (Homo sapiens) (UniProt O96017). The series is described as follows: Inhibition of Chk2 at 10 uM. The gist of the method: as §2
Chain of Serine/threonine-protein kinase Chk2 (Homo sapiens) (O96017 whole entry): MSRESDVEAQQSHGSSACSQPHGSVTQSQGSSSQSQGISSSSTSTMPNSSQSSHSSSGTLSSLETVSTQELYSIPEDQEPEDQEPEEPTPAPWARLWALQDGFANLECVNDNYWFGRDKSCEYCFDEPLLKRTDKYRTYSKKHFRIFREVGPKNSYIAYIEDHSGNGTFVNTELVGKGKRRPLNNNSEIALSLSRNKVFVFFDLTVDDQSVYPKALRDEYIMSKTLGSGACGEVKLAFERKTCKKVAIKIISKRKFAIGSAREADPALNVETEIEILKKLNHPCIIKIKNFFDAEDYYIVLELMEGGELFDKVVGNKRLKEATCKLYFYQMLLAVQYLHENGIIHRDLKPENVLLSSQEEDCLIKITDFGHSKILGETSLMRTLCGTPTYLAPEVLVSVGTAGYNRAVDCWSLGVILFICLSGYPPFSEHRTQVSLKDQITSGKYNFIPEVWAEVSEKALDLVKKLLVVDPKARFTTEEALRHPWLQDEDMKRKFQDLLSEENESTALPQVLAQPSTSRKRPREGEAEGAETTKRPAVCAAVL
Series [18] deals with Casein kinase II subunit alpha (Homo sapiens) (UniProt P68400). The series is described as follows: Inhibition of CK2 at 10 uM. The gist of the method:
as §2

For series [19], the target named is 3-phosphoinositide-dependent protein kinase 1 (PDPK1) (Homo sapiens) (UniProt O15530). The series is described as follows: Inhibition of PDK1 at 10 uM.
Chain of 3-phosphoinositide-dependent protein kinase 1 (PDPK1) (Homo sapiens) (O15530 whole entry, looked up): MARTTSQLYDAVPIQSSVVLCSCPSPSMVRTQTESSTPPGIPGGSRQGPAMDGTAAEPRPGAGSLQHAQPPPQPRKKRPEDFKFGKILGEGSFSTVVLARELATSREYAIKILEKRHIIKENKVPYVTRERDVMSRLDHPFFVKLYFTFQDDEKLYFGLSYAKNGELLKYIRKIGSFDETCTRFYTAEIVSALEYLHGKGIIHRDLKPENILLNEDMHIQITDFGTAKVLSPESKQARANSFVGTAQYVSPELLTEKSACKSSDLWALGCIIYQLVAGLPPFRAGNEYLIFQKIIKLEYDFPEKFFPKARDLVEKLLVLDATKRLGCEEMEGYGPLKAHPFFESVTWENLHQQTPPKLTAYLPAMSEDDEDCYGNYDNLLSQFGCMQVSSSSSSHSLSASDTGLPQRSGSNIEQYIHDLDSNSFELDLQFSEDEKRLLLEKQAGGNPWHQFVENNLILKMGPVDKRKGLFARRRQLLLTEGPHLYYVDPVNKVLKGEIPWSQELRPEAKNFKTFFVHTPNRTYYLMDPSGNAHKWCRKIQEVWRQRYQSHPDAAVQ
The target in series [20] is Tyrosine-protein kinase Fes/Fps (Homo sapiens) (UniProt P07332). The series is described as follows: Inhibition of Fes at 10 uM. In short, it runs like this: as §2
Series [21] has as its target RAF proto-oncogene serine/threonine-protein kinase (Homo sapiens) (UniProt P04049). Nature of the series: Inhibition of c-Raf at 10 uM. In short, it runs like this:
as §2

Chain of Casein kinase II subunit alpha (Homo sapiens) (P68400 whole entry, looked up): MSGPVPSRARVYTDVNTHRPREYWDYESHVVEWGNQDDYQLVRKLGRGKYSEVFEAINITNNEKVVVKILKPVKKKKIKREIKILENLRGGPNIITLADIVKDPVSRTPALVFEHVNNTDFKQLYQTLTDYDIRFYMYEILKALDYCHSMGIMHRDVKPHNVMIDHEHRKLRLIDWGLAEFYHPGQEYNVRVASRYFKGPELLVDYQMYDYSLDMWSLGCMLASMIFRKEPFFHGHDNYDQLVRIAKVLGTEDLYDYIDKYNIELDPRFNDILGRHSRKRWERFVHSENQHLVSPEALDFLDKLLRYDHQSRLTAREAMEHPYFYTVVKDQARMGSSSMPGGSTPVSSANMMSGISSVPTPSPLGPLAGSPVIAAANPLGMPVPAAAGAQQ

For the compound `Nc1nccn2c1c(-c1cccc(OCc3ccccc3)c1)nc2[C@H]1CC[C@H](C(N)=O)CC1`, in [1], the bioavailability turned out to be 34%. The compound further had a Cmax in series [2] of 2220 nM. Moreover, in series [3], the AUC(0-inf) turned out to be 1320 ng·h/mL. In addition, in series [4], the half-life is 0.63 h.
For `NC[C@H]1C[C@@H](c2nc(-c3cccc(OCc4ccccc4)c3)c3c(N)nccn32)C1`, the pIC50 was 6.16 in series [5] and 7.22 in [6].
For the compound `Nc1nccn2c(C3CCC3)nc(-c3cccc(OCc4ccccc4)c3)c12`, in [1], the bioavailability turned out to be 47%. This compound also had a Cmax in series [2] of 860 nM. The pIC50 in series [5] was 5.94; in series [6], 6.22. Besides, the AUC(0-inf) in series [3] is 1760 ng·h/mL. Further, in [4], the half-life was 1.3 h.
Turning to `Nc1nccn2c(C3CCC3)nc(-c3ccc(Oc4ccccc4)cc3)c12`, the negative-log IC50 (pIC50) in series [6] is under 5.00.
In the case of `NC[C@H]1CC[C@H](c2nc(-c3cccc(OCc4ccccc4)c3)c3c(N)nccn32)CC1`, the inhibition (in [7]; in series [8]; in series [9]; in series [10]; in the series filed under Homo sapiens [11]; in the series listed under Homo sapiens [12]) was under 50% throughout. Moreover, the inhibition (in the series listed under Homo sapiens [13]; in the series filed under Homo sapiens [14]; in series [15]; in [16]; in series [17]; in [18]) was under 50% each time. In addition, the inhibition in [19], in series [20] and in series [21] was under 50% throughout. Further, the bioavailability in series [1] worked out at 47%. Further, the Cmax in series [2] was 2850 nM. Moreover, the pIC50 in [5] is 6.27; in [6] it was 6.92. Further, the AUC(0-inf) in series [3] was determined as 3930 ng·h/mL. Moreover, the half-life in series [4] is 2.29 h.
Turning to `NC[C@H]1CC[C@@H](c2nc(-c3cccc(OCc4ccccc4)c3)c3c(N)nccn32)CC1`, the figures for the pIC50 in [5] and in series [6] were 6.25 and 6.64, respectively.
Turning to `COc1ccc(-c2nc(C3CCC3)n3ccnc(N)c23)cc1OCc1ccccc1`, in series [6], the pIC50 was 5.87.
For `Nc1nccn2c1c(-c1cccc(OCc3ccccc3)c1)nc2[C@H]1CC[C@H](CN2CCC2)CC1`, the pIC50 was 6.40 in series [5] and 7.09 in series [6].
